In ChEMBL document CHEMBL1151932, “Antiviral effect of ribonuclease conjugated oligodeoxynucleotides targeting the IRES RNA of the hepatitis C virus” (Bioorg Med Chem Lett, 2009) one finds Activity data, which are given here for 4 molecules.

Series [1] relates to Hepatitis C virus. Nature of the series: Cytotoxicity against HCV infected in human Huh7.5.1 cells treated through microporation for 17 hrs prior to 4 hr infection period measured after 20 hrs postinfection by luciferase assay. It is filed as organism-based. As to conditions: hepacivirus hominis, huh-7, 20 h.
Series [2] has as its system Hepatitis C virus. Nature of the series: Cytotoxicity against HCV infected in human Huh7.5.1 cells treated through microporation for < 17 hrs prior to 4 hrs infection period measured after 20 hrs postinfection by luciferase assay. The format is organism-based. The following applies: hepacivirus hominis, huh-7, 20 h.
For series [3], the system named is Hepatitis C virus. Nature of the series: Antiviral activity against HCV infected in human Huh7.5.1 cells assessed as reduction in viral replication treated through microporation 17 hrs prior to infection for 4 hrs measured after 20 hrs by luciferase assay relative to control. It is filed as functional, Hepacivirus hominis, Huh-7. Also on record: scale not given: the % may be the effect or the level left. The gist of the method: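 Huh7.5.1 cells electroporated (microporation) with ODNs at 10–1000 nM, then infected with HCVcc; replication read 20 h after infection. Triplicate runs; signal normalised to cell number by WST-1 and expressed as percent of scrambled-sequence non-specific ODN control.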

The subject of series [4] is Hepatitis C virus. The series is described as follows: Antiviral activity against HCV infected in human Huh7.5.1 cells assessed as reduction in viral replication treated through microporation 17 hrs prior to infection for 4 hrs measured after 20 hrs by luciferase assay. It is filed as functional, organism-based. As to conditions: Hepacivirus hominis; Huh-7. The procedure, abridged:
(§1)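 Huh7.5.1 cells were microporated with oligodeoxynucleotide (10–1000 nM) and infected with reporter HCVcc (FL-J6/JFH-5/C19Rluc2AUbi construct) about 17 h later. Viral replication was read 20 h after infection, normalized to cell number by WST-1, and expressed as % of a scrambled-sequence non-specific ODN control. Triplicate.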

Series [5] has as its system Hepatitis C virus. The series is described as follows: Antiviral activity against HCV infected in human Huh7.5.1 cells assessed as reduction in viral replication at 100 nM treated through microporation 17 hrs prior to infection for 4 hrs measured after 20 hrs by luciferase assay. It is filed as functional, organism-based. As to conditions: Hepacivirus hominis, Huh-7. The procedure, abridged: as §1

For series [6], the system named is Hepatitis C virus. Nature of the series: Antiviral activity against HCV infected in human Huh7.5.1 cells at 100 nM treated through lipofection after 17 hrs of infection by luciferase assay. As to conditions: Hepacivirus hominis, Huh-7. The format is functional, organism-based. The gist of the method: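 Huh7.5.1 cells were infected with reporter HCVcc (FL-J6/JFH-5/C19Rluc2AUbi construct) without trypsinization. After 17 h, cells were transfected with oligodeoxynucleotide using a lipid reagent (10–1000 nM tested). Replication signal was normalized to cell number by WST-1 and expressed as % of a scrambled-sequence non-specific ODN control. Triplicate.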

Series [7] has as its system Hepatitis C virus. The series is described as follows: Antiviral activity against HCV infected in human Huh7.5.1 cells at 1000 nM treated through lipofection after 17 hrs of infection by luciferase assay. It is filed as functional, Hepacivirus hominis, Huh-7. The procedure, abridged:
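Huh7.5.1 cells first infected with HCVcc; after 17 h, ODNs transfected by lipid reagent at 10–1000 nM. Triplicate runs; signal normalised to cell number by WST-1 and expressed as percent of non-specific scrambled ODN control.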

The test system of series [8] is Hepatitis C virus. Nature of the series: Antiviral activity against HCV infected in human Huh7.5.1 cells assessed as reduction in viral replication at 1000 nM treated through microporation 17 hrs prior to infection for 4 hrs measured after 20 hrs by luciferase assay. The format is functional, organism-based. The following applies: Hepacivirus hominis, Huh-7. The gist of the method: as §1

Calls of active or inactive are those of the source. No cut-off for these calls is given here.

For the molecule `Cc1cn([C@@H]2O[C@H](COP(=O)(O)O[C@H]3[C@@H](O)[C@H](n4ccc(N)nc4=O)O[C@@H]3COP(=O)(O)O[C@H]3[C@@H](O)[C@H](n4ccc(N)nc4=O)O[C@@H]3COP(=O)(O)O[C@H]3[C@@H](O)[C@H](n4ccc(N)nc4=O)O[C@@H]3COP(=O)(O)O[C@H]3[C@@H](O)[C@H](n4cnc5c(N)ncnc54)O[C@@H]3COP(=O)(O)O[C@H]3[C@@H](O)[C@H](n4cnc5c(N)ncnc54)O[C@@H]3COP(=O)(O)O[C@H]3[C@@H](O)[C@H](n4ccc(N)nc4=O)O[C@@H]3CO)[C@@H](OP(=O)(O)OC[C@H]3O[C@@H](n4cnc5c(N)ncnc54)[C@H](O)[C@@H]3OP(=O)(O)OC[C@H]3O[C@@H](n4cnc5c(=O)[nH]c(N)nc54)[C@H](O)[C@@H]3OP(=O)(O)OC[C@H]3O[C@@H](n4cc(C)c(=O)[nH]c4=O)[C@H](O)[C@@H]3OP(=O)(O)OC[C@H]3O[C@@H](n4cc(C)c(=O)[nH]c4=O)[C@H](O)[C@@H]3OP(=O)(O)OC[C@H]3O[C@@H](n4cc(C)c(=O)[nH]c4=O)[C@H](O)[C@@H]3OP(=O)(O)OC[C@H]3O[C@@H](n4cnc5c(=O)[nH]c(N)nc54)[C@H](O)[C@@H]3OP(=O)(O)OC[C@H]3O[C@@H](n4cc(C)c(=O)[nH]c4=O)[C@H](O)[C@@H]3OP(=O)(O)OC[C@H]3O[C@@H](n4ccc(N)nc4=O)[C@H](O)[C@@H]3O[PH](O)(O)OC[C@H]3O[C@@H](n4cnc5c(N)ncnc54)[C@H](O)[C@@H]3OP(=O)(O)OC[C@H]3O[C@@H](n4cnc5c(N)ncnc54)[C@H](O)[C@@H]3OP(=O)(O)O)[C@H]2O)c(=O)[nH]c1=O`, in series [1], the Activity entry is “Non-toxic”.

As for `Cc1cn([C@@H]2O[C@H](COP(=O)(O)O[C@H]3[C@@H](O)[C@H](n4ccc(N)nc4=O)O[C@@H]3COP(=O)(O)O[C@H]3[C@@H](O)[C@H](n4cnc5c(N)ncnc54)O[C@@H]3COP(=O)(O)O[C@H]3[C@@H](O)[C@H](n4cc(C)c(=O)[nH]c4=O)O[C@@H]3COP(=O)(O)O[C@H]3[C@@H](O)[C@H](n4ccc(N)nc4=O)O[C@@H]3COP(=O)(O)O[C@@H]3[C@@H](COP(=O)(O)O[C@H]4[C@@H](O)[C@H](n5ccc(N)nc5=O)O[C@@H]4COP(=O)(O)O[C@H]4[C@@H](O)[C@H](n5cnc6c(N)ncnc65)O[C@@H]4COP(=O)(O)O[C@H]4[C@@H](O)[C@H](n5cnc6c(N)ncnc65)O[C@@H]4COP(=O)(O)O[C@H]4[C@@H](O)[C@H](n5ccc(N)nc5=O)O[C@@H]4COP(=O)(O)O[C@H]4[C@@H](O)[C@H](n5ccc(N)nc5=O)O[C@@H]4COP(=O)(O)O[C@H]4[C@@H](O)[C@H](n5ccc(N)nc5=O)O[C@@H]4COP(=O)(O)O[C@H]4C[C@H](n5cnc6c(N)ncnc65)O[C@@H]4COP(=O)(O)O)OC(n4cnc5c(N)ncnc54)[C@@H]3O)[C@@H](OP(=O)(O)OC[C@H]3O[C@@H](n4ccc(N)nc4=O)[C@H](O)[C@@H]3OP(=O)(O)OC[C@H]3O[C@@H](n4cnc5c(=O)[nH]c(N)nc54)[C@H](O)[C@@H]3OP(=O)(O)OC[C@H]3O[C@@H](n4cnc5c(=O)[nH]c(N)nc54)[C@H](O)[C@@H]3OP(=O)(O)OC[C@H]3O[C@@H](n4ccc(N)nc4=O)[C@H](O)[C@@H]3OP(=O)(O)O)[C@H]2O)c(=O)[nH]c1=O` (some centres undefined), the Activity result in series [2] was “Toxic”; in series [3], 50%; in series [4] it was “Dose-dependent effect”; in series [1], “Non-toxic”; in series [7], 50%. Moreover, the result in series [5] and in series [6] was Active.

For `Cc1cn([C@@H]2O[C@H](COP(=O)(O)O[C@H]3[C@@H](O)[C@H](n4ccc(N)nc4=O)O[C@@H]3COP(=O)(O)O[C@H]3[C@@H](O)[C@H](n4cnc5c(N)ncnc54)O[C@@H]3COP(=O)(O)O[C@H]3[C@@H](O)[C@H](n4cc(C)c(=O)[nH]c4=O)O[C@@H]3COP(=O)(O)O[C@H]3[C@@H](O)[C@H](n4ccc(N)nc4=O)O[C@@H]3COP(=O)(O)O[C@H]3[C@@H](O)[C@H](n4cnc5c(N)ncnc54)O[C@@H]3COP(=O)(O)O[C@H]3[C@@H](O)[C@H](n4ccc(N)nc4=O)O[C@@H]3COP(=O)(O)O[C@H]3[C@@H](O)[C@H](n4cnc5c(N)ncnc54)O[C@@H]3COP(=O)(O)O[C@H]3[C@@H](O)[C@H](n4cnc5c(N)ncnc54)O[C@@H]3COP(=O)(O)O[C@H]3[C@@H](O)[C@H](n4ccc(N)nc4=O)O[C@@H]3COP(=O)(O)O[C@H]3[C@@H](O)[C@H](n4ccc(N)nc4=O)O[C@@H]3COP(=O)(O)O[C@H]3[C@@H](O)[C@H](n4ccc(N)nc4=O)O[C@@H]3COP(=O)(O)O[C@H]3[C@@H](O)[C@H](n4cnc5c(N)ncnc54)O[C@@H]3CO)[C@@H](OP(=O)(O)OC[C@H]3O[C@@H](n4ccc(N)nc4=O)[C@H](O)[C@@H]3OP(=O)(O)OC[C@H]3O[C@@H](n4cnc5c(=O)[nH]c(N)nc54)[C@H](O)[C@@H]3OP(=O)(O)OC[C@H]3O[C@@H](n4cnc5c(=O)[nH]c(N)nc54)[C@H](O)[C@@H]3OP(=O)(O)OC[C@H]3O[C@@H](n4cnc(N)cc4=O)C[C@@H]3OP(=O)(O)OCCCNC(=O)CCc3c[nH]cn3)[C@H]2O)c(=O)[nH]c1=O`, the outcome in series [8] was inactive. Further, the Activity result in series [2] is “Toxic”; in series [3] it was 50%; in series [4], “Dose-dependent effect”; in series [1], “Non-toxic”; in series [7] it was 50%. For the same molecule, the result in series [5] and in series [6] was Active.

As for `Cc1cn([C@@H]2O[C@H](COP(=O)(O)O[C@H]3[C@@H](O)[C@H](n4ccc(N)nc4=O)O[C@@H]3COP(=O)(O)O[C@H]3[C@@H](O)[C@H](n4cnc5c(N)ncnc54)O[C@@H]3COP(=O)(O)O[C@H]3[C@@H](O)[C@H](n4cc(C)c(=O)[nH]c4=O)O[C@@H]3COP(=O)(O)O[C@H]3[C@@H](O)[C@H](n4ccc(N)nc4=O)O[C@@H]3COP(=O)(O)O[C@@H]3[C@@H](COP(=O)(O)O[C@H]4[C@@H](O)[C@H](n5ccc(N)nc5=O)O[C@@H]4COP(=O)(O)O[C@H]4[C@@H](O)[C@H](n5cnc6c(N)ncnc65)O[C@@H]4COP(=O)(O)O[C@H]4[C@@H](O)[C@H](n5cnc6c(N)ncnc65)O[C@@H]4COP(=O)(O)O[C@H]4[C@@H](O)[C@H](n5ccc(N)nc5=O)O[C@@H]4COP(=O)(O)O[C@H]4[C@@H](O)[C@H](n5ccc(N)nc5=O)O[C@@H]4COP(=O)(O)O[C@H]4[C@@H](O)[C@H](n5ccc(N)nc5=O)O[C@@H]4COP(=O)(O)O[C@H]4C[C@H](n5cnc6c(N)ncnc65)O[C@@H]4COP(=O)(O)OCCCNC(=O)CCc4c[nH]cn4)OC(n4cnc5c(N)ncnc54)[C@@H]3O)[C@@H](OP(=O)(O)OC[C@H]3O[C@@H](n4ccc(N)nc4=O)[C@H](O)[C@@H]3OP(=O)(O)OC[C@H]3O[C@@H](n4cnc5c(=O)[nH]c(N)nc54)[C@H](O)[C@@H]3OP(=O)(O)OC[C@H]3O[C@@H](n4cnc5c(=O)[nH]c(N)nc54)[C@H](O)[C@@H]3OP(=O)(O)OC[C@H]3O[C@@H](n4ccc(N)nc4=O)[C@H](O)[C@@H]3OP(=O)(O)O)[C@H]2O)c(=O)[nH]c1=O` (some centres undefined), the result in series [8] was inactive. Further, the Activity entry is “Toxic” in series [2]; 50% in series [3]; “Dose-dependent effect” in series [4]; “Non-toxic” in series [1]; 50% in series [7]. Besides, the result in series [5] and in series [6] was Active.
